# Source: EPA's CvTdb concentration-time database
# Key:
# Rat [1] = experiment: concentration in liver after dosing; details: 1 h; dosed: Fluorotelomer alcohol 8+2; 24 mg/kg; oral; Male; Harlan Sprague Dawley
# Rat [2] = experiment: concentration in plasma after dosing; details: dosed: Fluorotelomer alcohol 8+2, 40 mg/kg, iv, Male, F344
# Rat [3] = experiment: concentration in plasma after dosing; details: dosed: Fluorotelomer alcohol 8+2, 12 mg/kg, oral, Male, Harlan Sprague Dawley
# Rat [4] = experiment: concentration in brain after dosing; details: 0.5 h; dosed: Fluorotelomer alcohol 8+2; 80 mg/kg; oral; Female; Harlan Sprague Dawley
# Rat [5] = experiment: concentration in liver after dosing; details: 0.5 h; dosed: Fluorotelomer alcohol 8+2; 24 mg/kg; oral; Male; Harlan Sprague Dawley
# Rat [6] = experiment: concentration in plasma after dosing; details: dosed: Fluorotelomer alcohol 8+2, 12 mg/kg, iv, Male, F344
# Rat [7] = experiment: concentration in liver after dosing; details: 1 h; dosed: Fluorotelomer alcohol 8+2; 24 mg/kg; oral; Male; Harlan Sprague Dawley; remark: listed apart in the source
# Rat [8] = experiment: concentration in plasma after dosing; details: dosed: Fluorotelomer alcohol 8+2, 12 mg/kg, oral, Male, Harlan Sprague Dawley; remark: listed apart in the source
# Rat [9] = experiment: concentration in plasma after dosing; details: 9 h; dosed: Primidone; 30 mg/kg; oral; Female; F344
# Rat [10] = experiment: concentration in plasma after dosing; details: 3 h; dosed: Primidone; 130 mg/kg; oral; Female; F344
# Rat [11] = experiment: concentration in liver after dosing; details: 1 h; dosed: Perfluorodecanoic acid; 10 mg/kg; oral; Male; Harlan Sprague Dawley
# Rat [12] = experiment: concentration in plasma after dosing; details: dosed: Perfluorodecanoic acid, 2 mg/kg, iv, Male, F344
# Rat [13] = experiment: concentration in kidney after dosing; details: 24 h; dosed: Perfluorodecanoic acid; 10 mg/kg; oral; Female; Harlan Sprague Dawley
# Rat [14] = experiment: concentration in liver after dosing; details: 1 h; dosed: Perfluorodecanoic acid; 10 mg/kg; oral; Female; Harlan Sprague Dawley
# Rat [15] = experiment: concentration in plasma after dosing; details: dosed: Perfluorodecanoic acid, 2 mg/kg, iv, Male, F344; remark: listed apart in the source
# Rat [16] = experiment: concentration in thymus after dosing; details: 1 h; dosed: Bis 2-Chloroethoxy Methane; 20 mg/kg; iv; Male; F344
# Rat [17] = experiment: concentration in heart after dosing; details: 2 h; dosed: Bis 2-Chloroethoxy Methane; 20 mg/kg; iv; Female; F344
# Rat [18] = experiment: concentration in heart after dosing; details: 1 h; dosed: Bis 2-Chloroethoxy Methane; 20 mg/kg; iv; Male; F344
# Rat [19] = experiment: concentration in plasma after dosing; details: 5 h; dosed: Bis 2-Chloroethoxy Methane; 20 mg/kg; iv; Female; F344
# Rat [20] = experiment: concentration in plasma after dosing; details: dosed: dichloroacetic acid, 100 mg/kg, oral, Male, F344
# Rat [21] = experiment: concentration in plasma after dosing; details: dosed: dichloroacetic acid, 10 mg/kg, oral, Male, Harlan Sprague Dawley
# Rat [22] = experiment: concentration in plasma after dosing; details: dosed: Wyeth-14643, 2.0 mg/kg, oral, Male, Sprague-Dawley
# Rat [23] = experiment: concentration in plasma after dosing; details: dosed: Wyeth-14643, 1.0 mg/kg, oral, Male, Sprague-Dawley
# Rat [24] = experiment: concentration in plasma after dosing; details: 2.5 min; dosed: Wyeth-14643; 2.0 mg/kg; iv; Male; Sprague-Dawley
# Rat [25] = experiment: concentration in plasma after dosing; details: 2 h; dosed: Thiodiglycolic Acid; 20 mg/kg; iv; Male; Harlan Sprague Dawley
# Rat [26] = experiment: concentration in heart after dosing; details: 10 min; dosed: Thiodiglycolic Acid; 20 mg/kg; iv; Male; F344
# Rat [27] = experiment: concentration in thymus after dosing; details: 10 min; dosed: Thiodiglycolic Acid; 20 mg/kg; iv; Female; Harlan Sprague Dawley
# Rat [28] = experiment: concentration in thymus after dosing; details: 5.333 h; dosed: Thiodiglycolic Acid; 20 mg/kg; iv; Male; Harlan Sprague Dawley
# Rat [29] = experiment: concentration in heart after dosing; details: 1 h; dosed: Thiodiglycolic Acid; 20 mg/kg; iv; Female; Harlan Sprague Dawley
# Rat [30] = experiment: concentration in plasma after dosing; details: 40 min; dosed: Thiodiglycolic Acid; 20 mg/kg; iv; Female; Harlan Sprague Dawley
# Rat [31] = experiment: concentration in liver after dosing; details: 1 h; dosed: Thiodiglycolic Acid; 20 mg/kg; iv; Female; Harlan Sprague Dawley
# Rat [32] = experiment: concentration in liver after dosing; details: 40 min; dosed: Thiodiglycolic Acid; 20 mg/kg; iv; Female; Harlan Sprague Dawley
# Rat [33] = experiment: concentration in plasma after dosing; details: 1 h; dosed: Di-n-butyl phthalate; 50 mg/kg; oral; Male; Sprague-Dawley
# Rat [34] = experiment: concentration in plasma after dosing; details: 10 min; dosed: Di-n-butyl phthalate; 50 mg/kg; oral; Male; Sprague-Dawley
# Rat [35] = experiment: concentration in plasma after dosing; details: 40 min; dosed: Di-n-butyl phthalate; 50 mg/kg; oral; Male; Sprague-Dawley
# dog = details: dosed: tetrachloroethylene, 142 ppm, inhalation, duration: 4 hr, male, beagle
# Outline: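 Points were largely digitised from plot screenshots with WebPlotDigitizer or otherwise copied from tables, and they remain in the units each source reported. They come from published in vivo toxicokinetic studies and two structured collections. Sampling and analytical methods follow each source and were often not reported.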
smiles,measurement,setting,value
OCCC(F)(F)C(F)(F)C(F)(F)C(F)(F)C(F)(F)C(F)(F)C(F)(F)C(F)(F)F [Fluorotelomer alcohol 8+2],concentration in liver,Rat [1],4670 ng/g
same,concentration in plasma,Rat [2]; 0.25 h,14.2 µg/mL
same,concentration in plasma,Rat [2]; 6 h,0.186 µg/mL
same,concentration in plasma,Rat [3]; 0.25 h,0.183 µg/mL
same,concentration in plasma,Rat [3]; 6 h,0.0279 µg/mL
same,concentration in brain,Rat [4],2670 ng/g
same,concentration in liver,Rat [5],7210 ng/g
same,concentration in plasma,Rat [6]; 5 min,3.71 µg/mL
same,concentration in plasma,Rat [6]; 3 h,0.125 µg/mL
same,concentration in liver,Rat [7],4650 ng/g
same,concentration in plasma,Rat [8]; 5 min,0.00204 µg/mL
same,concentration in plasma,Rat [8]; 3 h,0.147 µg/mL
CCC1(c2ccccc2)C(=O)NC(=O)NC1=O [Phenobarbital],concentration in plasma,Rat [9],0.99 µg/mL
same,concentration in plasma,Rat [10],5.51 µg/mL
O=C(O)C(F)(F)C(F)(F)C(F)(F)C(F)(F)C(F)(F)C(F)(F)C(F)(F)C(F)(F)C(F)(F)F [Perfluorodecanoic acid],concentration in liver,Rat [11],50300 ng/g
same,concentration in plasma,Rat [12]; 24 h,5.82 µg/mL
same,concentration in plasma,Rat [12]; 1848 h,0.764 µg/mL
same,concentration in kidney,Rat [13],67300 ng/g
same,concentration in liver,Rat [14],48000 ng/g
same,concentration in plasma,Rat [15]; 5 min,7.13 µg/mL
same,concentration in plasma,Rat [15]; 192 h,3.04 µg/mL
ClCCOCOCCCl [Bis 2-Chloroethoxy Methane],concentration in thymus,Rat [16],5370 ng/g
same,concentration in heart,Rat [17],247 ng/g
same,concentration in heart,Rat [18],1380 ng/g
same,concentration in plasma,Rat [19],0.0248 µg/mL
O=C(O)C(Cl)Cl [dichloroacetic acid],concentration in plasma,Rat [20]; 0.25 h,13.3 µg/mL
same,concentration in plasma,Rat [20]; 6 h,32.8 µg/mL
same,concentration in plasma,Rat [21]; 10 min,0.438 µg/mL
same,concentration in plasma,Rat [21]; 50 min,0.158 µg/mL
Cc1cccc(Nc2cc(Cl)nc(SCC(=O)O)n2)c1C,concentration in plasma,Rat [22]; 0.5 h,1.67 µg/mL
same,concentration in plasma,Rat [22]; 5 h,0.507 µg/mL
same,concentration in plasma,Rat [23]; 0.25 h,0.341 µg/mL
same,concentration in plasma,Rat [23]; 4 h,0.214 µg/mL
same,concentration in plasma,Rat [24],30.5 µg/mL
O=C(O)CSCC(=O)O [Thiodiglycolic Acid],concentration in plasma,Rat [25],0.79 µg/mL
same,concentration in heart,Rat [26],8260 ng/g
same,concentration in thymus,Rat [27],7780 ng/g
same,concentration in thymus,Rat [28],471 ng/g
same,concentration in heart,Rat [29],1530 ng/g
same,concentration in plasma,Rat [30],4.12 µg/mL
same,concentration in liver,Rat [31],62700 ng/g
same,concentration in liver,Rat [32],10000 ng/g
CCCCOC(=O)c1ccccc1C(=O)O [Mono-n-butyl phthalate],concentration in plasma,Rat [33],3.07 µg/mL
same,concentration in plasma,Rat [34],26.1 µg/mL
same,concentration in plasma,Rat [35],16.8 µg/mL
O=C(O)C(Cl)(Cl)Cl [trichloroacetic acid],amount in urine after dosing,dog; 22 h,8.68 mg
same,amount in urine after dosing,dog; 46 h,3 mg
same,amount in urine after dosing,dog; 70 h,1.93 mg
